Compound activity (PubChem)
The list is not random: actives were taken first. Their share in the collection is about 0.85%.
OXTR potentiate: potentiators of human oxytocin receptor; activation, % at 3 µM; P30559; CHO-OTR cells, Fluo-8 calcium fluorescence, potentiator mode; 0% = oxytocin EC15, 100% = EC100; 320,000 tested, 0.061% active;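 active = activation above that plate's cutoff, the mean activation of tested compounds plus 3 SD, cut at about 6.6% in these data, passing the limit was not always enough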
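Material: CHO-OTR cells, human receptor; compound dosing: single dose, 3.0 µM nominal final compound concentration; schedule: 6 min compound pre-incubation at room temperature, 100 s kinetic read; measured by: kinetic Fluo-8 calcium fluorescence; read-out basis: % activation vs EC15 and EC100 oxytocin; controls: EC15 oxytocin alone as 0%, 75 nM oxytocin as 100%; replicates: singlicate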
TRPML3 agonist: activates the human TRPML3 channel; HEK293 TRPML3-YFP, Fluo-8 calcium fluorescence; 100% = the carbachol control signal; activation, % at 3 µM; 220,000 tested, 0.29% active; AID 1448;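 active = activation above its plate's cutoff, the mean activation of the plate's test wells plus 3 SD, cut at about 12% in these data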
Target sequence (Q8TDD5 whole entry, looked up): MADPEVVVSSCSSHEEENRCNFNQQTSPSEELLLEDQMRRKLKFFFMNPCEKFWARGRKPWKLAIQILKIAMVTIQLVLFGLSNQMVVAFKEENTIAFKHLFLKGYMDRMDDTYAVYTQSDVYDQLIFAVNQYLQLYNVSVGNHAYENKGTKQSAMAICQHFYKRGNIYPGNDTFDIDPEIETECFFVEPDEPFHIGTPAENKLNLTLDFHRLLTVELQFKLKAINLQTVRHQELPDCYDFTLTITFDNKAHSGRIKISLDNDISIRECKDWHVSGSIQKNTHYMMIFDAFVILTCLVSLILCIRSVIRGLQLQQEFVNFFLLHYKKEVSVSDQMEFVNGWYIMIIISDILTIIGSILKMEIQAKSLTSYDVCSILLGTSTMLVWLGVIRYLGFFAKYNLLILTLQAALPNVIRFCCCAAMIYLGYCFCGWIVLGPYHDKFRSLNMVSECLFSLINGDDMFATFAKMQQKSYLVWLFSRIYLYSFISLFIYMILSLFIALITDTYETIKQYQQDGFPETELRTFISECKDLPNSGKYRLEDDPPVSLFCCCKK
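Material: TRPML3-YFP stable HEK293 cells | Dosing: One concentration, 3 µM nominal, 0.3% DMSO | Timing: 125 s total fluorescence read per well | Technique: Fluo-8 calcium dye fluorescence, ex 470-495, em 515-575 nm | Measure: Percent activation from peak-to-basal fluorescence ratio, scaled between DMSO and carbachol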
CRFR2-BP ag: CRF-BP/CRF-R2 complex agonism | activation, % at 13.2 µM | HEK293 CRF-R2/CRF-BP, calcium dye fluorescence (FLIPR); percent of saturating CRF peptide response | 350,000 tested, 0.46% active;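 active = activation of at least 50%, plus an integration ratio under a set limit after plate pattern correction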
OXTR ag: human OXTR agonism. P30559. CHO-OTR cells, Fluo-8 calcium fluorescence; normalized: DMSO 0%, oxytocin 100%. activation, % at 3 µM. 320,000 tested, 0.32% active;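 active = activation above the mean of all tested compounds plus 3 SD, cutoff set per screening run, cut at about 20% in these data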;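 also: peak over basal fluorescence ratio from a 100 s FLIPR kinetic read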
V1aR counter: activates human V1a receptor in oxytocin agonist counter-screen | P37288 | CHO-V1R cells, Fluo-8 calcium fluorescence, agonist mode; 0% DMSO, 100% 3 nM vasopressin | activation, % at 3 µM | 320,000 tested, 0.25% active | AID 2797;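 active = activation above the mean activation of all tested compounds plus 3 SD, per screening run, cut at about 20% in these data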;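 also: signal is peak over basal fluorescence ratio across a 100 second FLIPR read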
zfTRPN1 agonist: activates the zebrafish TRPN1 channel | 220,000 tested, 0.18% active | activation, % at 3 µM | HEK293 zebrafish TRPN1-YFP, Fluo-8 calcium fluorescence; 100% = response to 87 µM carbachol;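 active = activation above its plate's cutoff, the mean activation of test wells on that plate plus 3 SD, cut at about 19% in these data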
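System: zebrafish TRPN1-YFP in HEK293 cells / Dosing: 3 µM single point / Timing: dye loading 1 h at 37 °C, then 30 min room temperature / Signal: Fluo-8 calcium fluorescence, excitation 470-495 nm, emission 515-575 nm / Read-out basis: percent activation from peak over basal fluorescence ratio, control-normalized / Control set: high carbachol 87 µM, low DMSO alone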
Hits are given with their value.

CCOC(=O)c1c(/N=C/C2C(=O)NC(=S)NC2=O)sc2c1CCC2 was read as OXTR potentiate inactive, TRPML3 agonist inactive, CRFR2-BP ag 98, OXTR ag inactive, V1aR counter inactive and zfTRPN1 agonist inactive.
Screening O=C1NC(=S)NC(=O)C1=Cc1c(Cl)cccc1Cl returned CRFR2-BP ag inactive.
`Nc1cccc2c1Cc1cc([N+](=O)[O-])ccc1-2` gave CRFR2-BP ag 62.
CCN1CCOC(c2ccccc2)C1 (centres undefined) was read as CRFR2-BP ag inactive.
For Cc1ccccc1N1C(=O)NC(=O)/C(=C/c2ccc(N3CCOCC3)o2)C1=O the results were OXTR potentiate inactive, TRPML3 agonist inactive, CRFR2-BP ag inactive, OXTR ag inactive, V1aR counter inactive and zfTRPN1 agonist inactive.
`N=C1c2ccccc2CN1c1cccc([N+](=O)[O-])c1` gave OXTR potentiate inactive, TRPML3 agonist inactive, CRFR2-BP ag inactive, OXTR ag inactive, V1aR counter inactive and zfTRPN1 agonist inactive.
Screening CCN(CC)c1ccc(N=Cc2c(O)n(CCC3=CCCCC3)c(=O)[nH]c2=O)cc1 returned OXTR potentiate inactive, TRPML3 agonist inactive, CRFR2-BP ag 115, OXTR ag inactive, V1aR counter inactive and zfTRPN1 agonist inactive.
For Cn1c(O)c(/C=C/C=Nc2ccccc2)c(=O)n(C)c1=S the results were OXTR potentiate inactive, TRPML3 agonist inactive, CRFR2-BP ag 55, OXTR ag 93, V1aR counter 47 and zfTRPN1 agonist inactive.
Cn1cc(C=C2C(=O)NC(=O)NC2=O)c2ccccc21 was read as OXTR potentiate inactive, CRFR2-BP ag 59, OXTR ag inactive and V1aR counter inactive.
`O=C1NC(=O)C(=C/C=C/c2coc3ccc(Br)cc3c2=O)C(=O)N1` gave OXTR potentiate inactive, TRPML3 agonist inactive, OXTR ag 40, V1aR counter inactive and zfTRPN1 agonist inactive.
`CC(C)(C)c1cc(C=C(C#N)C#N)cc(C(C)(C)C)c1O` gave OXTR potentiate inactive, CRFR2-BP ag 53, OXTR ag inactive and V1aR counter inactive.
`CC12CCC3c4ccc(OP(=O)(N5CC5)N5CC5)cc4CCC3C1CCC2=O` (centres undefined) gave CRFR2-BP ag inactive.
CCOC(=O)c1c(/N=C/C2C(=O)NC(=S)NC2=O)sc(C)c1C was read as OXTR potentiate inactive, TRPML3 agonist inactive, OXTR ag inactive, V1aR counter inactive and zfTRPN1 agonist inactive.
`COc1ccccc1C(=O)Nc1ccc2c(c1)CC1(C(=O)N(C)C(=O)N(C)C1=O)C1CCCN21` (centres undefined) gave OXTR potentiate inactive, CRFR2-BP ag 182, OXTR ag inactive and V1aR counter inactive.
Screening COC(=O)Cn1cc(/C=C2\C(=O)NC(=O)N(c3ccccc3)C2=O)c2ccccc21 returned OXTR potentiate inactive, CRFR2-BP ag 87, OXTR ag inactive and V1aR counter inactive.
For CCC1([N+](=O)[O-])COP(N)(=O)OC1 (centres undefined) the results were CRFR2-BP ag inactive.
For CC(Cc1ccc(O)cc1)NCC(O)c1ccc(O)c(O)c1 (centres undefined) the results were CRFR2-BP ag inactive.
`CN(C)c1ccc(N=Cc2c(O)n(CCC3=CCCCC3)c(=O)[nH]c2=O)cc1` gave OXTR potentiate inactive, TRPML3 agonist inactive, CRFR2-BP ag inactive, OXTR ag inactive, V1aR counter inactive and zfTRPN1 agonist inactive.
Cn1c(O)c(C=Nc2ccc(Br)cc2)c(=O)n(C)c1=O was read as OXTR potentiate inactive, CRFR2-BP ag inactive, OXTR ag inactive and V1aR counter inactive.
For CCCCCc1nc2c(c(=O)c3ccccc3n2C)c(=O)n1C1CCCCCC1 the results were OXTR potentiate inactive, TRPML3 agonist inactive, CRFR2-BP ag 219, OXTR ag inactive, V1aR counter inactive and zfTRPN1 agonist inactive.
`O=C1NC(=O)C(=Cc2csc3ccccc23)C(=O)N1` gave OXTR potentiate inactive, TRPML3 agonist inactive, CRFR2-BP ag inactive, OXTR ag 24, V1aR counter inactive and zfTRPN1 agonist inactive.
O=C1NC(=S)NC(=O)C1=Cc1cccc2cc3ccccc3cc12 was read as TRPML3 agonist inactive, CRFR2-BP ag inactive and zfTRPN1 agonist inactive.
Screening N#CC1c2ccccc2-n2nncc2CN1C(=O)CCc1ccccc1 (centres undefined) returned CRFR2-BP ag inactive.
For CC1(C)OC(c2ccccc2)=C/C(=C/C=C2C(=O)NC(=S)NC2=O)O1 the results were OXTR potentiate inactive, TRPML3 agonist inactive, CRFR2-BP ag 144, OXTR ag inactive, V1aR counter inactive and zfTRPN1 agonist inactive.
Screening O=P(Oc1ccccc1)(Oc1ccccc1)N1CCOCC1 returned CRFR2-BP ag inactive.
`O=C1NC(=O)C(=Cc2coc3ccccc3c2=O)C(=O)N1` gave OXTR potentiate inactive, TRPML3 agonist inactive, CRFR2-BP ag 71, OXTR ag inactive, V1aR counter inactive and zfTRPN1 agonist inactive.
For CC(=O)N1Cc2cnnn2-c2ccccc2C1(C)C#N (centres undefined) the results were CRFR2-BP ag inactive.
N#Cc1ccc(NC(=S)N2Cc3ccccc3-n3nncc3C2)cc1 was read as CRFR2-BP ag inactive.
For CSc1cccc(NP2(=O)OCC(C)([N+](=O)[O-])CO2)c1 (centres undefined) the results were CRFR2-BP ag inactive.
CN1CN(c2ccccc2)C2(CCN(CCCSc3ccccc3NC(=O)/C=C/c3ccccc3)CC2)C1=O was read as CRFR2-BP ag 95.
CCC1C2Cc3ccc(O)cc3C1(CC)CCN2C (centres undefined) was read as CRFR2-BP ag inactive.
Screening C[C@]12CCC3C(CC[C@H]4C[C@H](O)CC[C@]34C)C1CCC2=O (some centres undefined) returned OXTR potentiate inactive, CRFR2-BP ag inactive, OXTR ag inactive and V1aR counter inactive.
Screening N#CC(C#N)=Cc1ccc(O)c(O)c1 returned OXTR potentiate inactive, CRFR2-BP ag inactive, OXTR ag inactive and V1aR counter inactive.
For CN1/C(=C\C=C2C(=O)NC(=S)NC2=O)C(C)(C)c2ccccc21 the results were TRPML3 agonist 31, CRFR2-BP ag 215 and zfTRPN1 agonist 57.
For C=CCN1CCC2(C)c3cc(O)ccc3CC1C2C (centres undefined) the results were OXTR potentiate inactive, CRFR2-BP ag 63, OXTR ag inactive and V1aR counter inactive.
For CN1C(=O)C(=Cc2sc(=O)n(-c3ccccc3)c2N2CCCCC2)C(=O)N(C)C1=O the results were TRPML3 agonist inactive, CRFR2-BP ag inactive and zfTRPN1 agonist 29.
